Results: ChEMBL document CHEMBL1123677, “Structure-activity studies of 5-[[4-(4,5-dihydro-2-oxazolyl) phenoxy]alkyl]-3-methylisoxazoles: inhibitors of picornavirus uncoating” (J Med Chem, 1987)
≈ marks a conversion by molar mass, not a printed value. Calls of active or inactive are those of the source. The rule behind the calls is not given here.

Tests used:
rhinovirus A1B [1] = assay: Expanded antirhinoviral activity against the rhinovirus serotype 1B; format: functional, human rhinovirus type 1b; conditions: Rhinovirus A
Procedure, shortened: (§1)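 Selected compounds were tested across a 15-serotype rhinovirus panel: the five secondary serotypes plus 10 more. An MIC was recorded for each serotype. MIC80, the concentration inhibiting 80% of serotypes tested, was also derived from this panel.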

rhinovirus A15 [2] = assay: Expanded antirhinoviral activity against the rhinovirus serotype 15; format: functional; conditions: Rhinovirus A; procedure, shortened: as §1
[3] = test system: human rhinovirus (15-serotype panel); assay: Antirhinovirus activity was determined by the ability to inhibit the growth of 80% of a panel of 15 human rhinovirus serotypes
Human rhinovirus 1A [4] = assay: Expanded antirhinoviral activity against the rhinovirus serotype 1A; format: functional; procedure, shortened: as §1
rhinovirus A41 [5] = assay: Expanded antirhinoviral activity against the rhinovirus serotype 41; format: functional; conditions: Rhinovirus A; procedure, shortened: as §1
rhinovirus A30 [6] = assay: Expanded antirhinoviral activity against the rhinovirus serotype 30; format: functional; conditions: Rhinovirus A; procedure, shortened: as §1
rhinovirus A89 [7] = assay: Expanded antirhinoviral activity against the rhinovirus serotype 89; format: functional, human rhinovirus type 89; conditions: Rhinovirus A; procedure, shortened: as §1
Human rhinovirus sp. = assay: Mean of MIC's was determined for the five types of virus like HRV-2, HRV-1A,HRV-22,HRV-41 and HRV-50; format: functional
Procedure, shortened: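 MIC measured by plaque reduction against HRV-2 first. The value is the mean of the MICs across these five serotypes.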

rhinovirus A2 [8] = assay: Antirhinovirus activity was assessed and the maximum testable concentration that causes no apparent effects on the cell monolayers was determined against HRV-2 virus in vitro.; format: functional, human rhinovirus type 2
rhinovirus A67 [9] = assay: Expanded antirhinoviral activity against the rhinovirus serotype 67; format: functional; conditions: Rhinovirus A; procedure, shortened: as §1
rhinovirus A2 [10] = assay: Antiviral activity determined by ability to inhibit the HRV-2( human rhinovirus type -2) virus by plaque reduction assay in vitro; format: functional; conditions: Rhinovirus A
Procedure, shortened: (§2)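 Plaque reduction assay against human rhinovirus type 2 (HRV-2), following an earlier reported method. The value is the MIC, the minimum inhibitory concentration.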

rhinovirus A25 [11] = assay: Expanded antirhinoviral activity against the rhinovirus serotype 25; format: functional; conditions: Rhinovirus A; procedure, shortened: as §1
rhinovirus A2 [12] = assay: Expanded antirhinoviral activity against the rhinovirus serotype 2; format: functional, human rhinovirus type 2; conditions: Rhinovirus A; procedure, shortened: as §1
rhinovirus A22 [13] = assay: Expanded antirhinoviral activity against the rhinovirus serotype 22; format: functional; conditions: Rhinovirus A; procedure, shortened: as §1
rhinovirus B14 [14] = assay: Expanded antirhinoviral activity against the rhinovirus serotype 14; format: functional, human rhinovirus type 14; conditions: Rhinovirus B; procedure, shortened: as §1
rhinovirus A21 [15] = assay: Expanded antirhinoviral activity against the rhinovirus serotype 21; format: functional; conditions: Rhinovirus A; procedure, shortened: as §1
rhinovirus B6 [16] = assay: Expanded antirhinoviral activity against the rhinovirus serotype 6; format: functional; conditions: Rhinovirus B; procedure, shortened: as §1
rhinovirus B86 [17] = assay: Expanded antirhinoviral activity against the rhinovirus serotype 86; format: functional; conditions: Rhinovirus B; procedure, shortened: as §1
rhinovirus A50 [18] = assay: Expanded antirhinoviral activity against the rhinovirus serotype 50; format: functional; conditions: Rhinovirus A; procedure, shortened: as §1
[19] = Partition coefficient (logP); format: physicochemical; conditions: octanol/water
rhinovirus B86 [20] = assay: Tested for antirhinoviral activity against the rhinovirus serotype 86; format: functional; conditions: Rhinovirus B; procedure, shortened: as §1
rhinovirus A2 [21] = assay: Antirhinovirus activity was determined by the ability to inhibit the HRV-2 (human rhinovirus type -2) virus by plaque reduction assay in vitro; format: functional; conditions: Rhinovirus A; procedure, shortened: as §2
rhinovirus A21 [22] = assay: Tested for antirhinoviral activity against the rhinovirus serotype 21; format: functional; conditions: Rhinovirus A; procedure, shortened: as §1
rhinovirus A67 [23] = assay: Tested for antirhinoviral activity against the rhinovirus serotype 67; format: functional; conditions: Rhinovirus A; procedure, shortened: as §1
rhinovirus A2 [24] = assay: Tested for antirhinoviral activity against the rhinovirus serotype 2; format: functional, human rhinovirus type 2; conditions: Rhinovirus A; procedure, shortened: as §1
rhinovirus A89 [25] = assay: Tested for antirhinoviral activity against the rhinovirus serotype 89; format: functional, human rhinovirus type 89; conditions: Rhinovirus A; procedure, shortened: as §1
rhinovirus B14 [26] = assay: Tested for antirhinoviral activity against the rhinovirus serotype 14; format: functional, human rhinovirus type 14; conditions: Rhinovirus B; procedure, shortened: as §1
rhinovirus A1B [27] = assay: Tested for antirhinoviral activity against the rhinovirus serotype 1B; format: functional, human rhinovirus type 1b; conditions: Rhinovirus A; procedure, shortened: as §1
rhinovirus A15 [28] = assay: Tested for antirhinoviral activity against the rhinovirus serotype 15; format: functional; conditions: Rhinovirus A; procedure, shortened: as §1
rhinovirus A22 [29] = assay: Tested for antirhinoviral activity against the rhinovirus serotype 22; format: functional; conditions: Rhinovirus A; procedure, shortened: as §1
rhinovirus A30 [30] = assay: Tested for antirhinoviral activity against the rhinovirus serotype 30; format: functional; conditions: Rhinovirus A; procedure, shortened: as §1
rhinovirus A50 [31] = assay: Tested for antirhinoviral activity against the rhinovirus serotype 50; format: functional; conditions: Rhinovirus A; procedure, shortened: as §1
rhinovirus B6 [32] = assay: Tested for antirhinoviral activity against the rhinovirus serotype 6; format: functional; conditions: Rhinovirus B; procedure, shortened: as §1
Human rhinovirus 1A [33] = assay: Tested for antirhinoviral activity against the rhinovirus serotype 1A; format: functional; procedure, shortened: as §1
rhinovirus A25 [34] = assay: Tested for antirhinoviral activity against the rhinovirus serotype 25; format: functional; conditions: Rhinovirus A; procedure, shortened: as §1
rhinovirus A41 [35] = assay: Tested for antirhinoviral activity against the rhinovirus serotype 41; format: functional; conditions: Rhinovirus A; procedure, shortened: as §1
rhinovirus A1B [36] = assay: Tested for antirhinoviral activity against the rhinovirus serotype 1B; IA is inactive; format: functional, organism-based; conditions: human rhinovirus type 1b; procedure, shortened: as §1
rhinovirus A25 [37] = assay: Tested for antirhinoviral activity against the rhinovirus serotype 25; IA is inactive; format: functional, organism-based; procedure, shortened: as §1

Row | SMILES | MIC80 [3] [µM] | MIC (Human rhinovirus sp.) [µM] | MTL (rhinovirus A2 [8]) [µM] | MIC (rhinovirus A2 [10]) [µM] | logP [19] | MIC (rhinovirus B86 [20]) [µM] | MIC (rhinovirus A2 [21]) [µM] | MIC (rhinovirus A21 [22]) [µM] | MIC (rhinovirus A67 [23]) [µM] | MIC (rhinovirus A2 [24]) [µM] | MIC (rhinovirus A89 [25]) [µM] | MIC (rhinovirus B14 [26]) [µM] | MIC (rhinovirus A1B [27]) [µM] | MIC (rhinovirus A15 [28]) [µM] | MIC (rhinovirus A22 [29]) [µM] | MIC (rhinovirus A30 [30]) [µM] | MIC (rhinovirus A50 [31]) [µM] | MIC (rhinovirus B6 [32]) [µM] | MIC (Human rhinovirus 1A [33]) [µM] | MIC (rhinovirus A41 [35]) [µM] | other results
1 | Cc1cc(CCCCCOc2ccc(C3=NCCO3)cc2[N+](=O)[O-])on1 | 1.8 (≈ 0.647 µg/mL) | 0.7 (≈ 0.252 µg/mL) | 3.9 | 0.04 (≈ 0.0144 µg/mL) | 3.49 | – | – | – | – | – | – | – | – | – | – | – | – | – | – | – | MIC (rhinovirus A1B [1]): 0.2 µM (≈ 0.0719 µg/mL); MIC (rhinovirus A15 [2]): 0.3 µM (≈ 0.108 µg/mL); MIC (Human rhinovirus 1A [4]): 0.9 µM (≈ 0.323 µg/mL); MIC (rhinovirus A41 [5]): 2 µM (≈ 0.719 µg/mL); MIC (rhinovirus A30 [6]): 0.1 µM (≈ 0.0359 µg/mL); MIC (rhinovirus A89 [7]): 0.06 µM (≈ 0.0216 µg/mL); MIC (rhinovirus A67 [9]): 0.2 µM (≈ 0.0719 µg/mL); MIC (rhinovirus A25 [11]): 1.9 µM (≈ 0.683 µg/mL); MIC (rhinovirus A2 [12]): 0.06 µM (≈ 0.0216 µg/mL); MIC (rhinovirus A22 [13]): 0.1 µM (≈ 0.0359 µg/mL); MIC (rhinovirus B14 [14]): 1.8 µM (≈ 0.647 µg/mL); MIC (rhinovirus A21 [15]): 0.06 µM (≈ 0.0216 µg/mL); MIC (rhinovirus B6 [16]): 1.6 µM (≈ 0.575 µg/mL); MIC (rhinovirus B86 [17]): 2 µM (≈ 0.719 µg/mL); MIC (rhinovirus A50 [18]): 0.2 µM (≈ 0.0719 µg/mL)
2 | Cc1cc(CCCCCOc2ccc(C3=NCCO3)cc2Br)on1 | 1.4 (≈ 0.551 µg/mL) | 0.4 (≈ 0.157 µg/mL) | 7.9 | – | 4.42 | 1.4 (≈ 0.551 µg/mL) | 0.04 (≈ 0.0157 µg/mL) | 0.01 (≈ 0.00393 µg/mL) | 0.2 (≈ 0.0787 µg/mL) | 0.05 (≈ 0.0197 µg/mL) | 0.02 (≈ 0.00787 µg/mL) | 2 (≈ 0.787 µg/mL) | 0.1 (≈ 0.0393 µg/mL) | 0.2 (≈ 0.0787 µg/mL) | 0.05 (≈ 0.0197 µg/mL) | 0.08 (≈ 0.0315 µg/mL) | 0.1 (≈ 0.0393 µg/mL) | 1.1 (≈ 0.433 µg/mL) | 0.5 (≈ 0.197 µg/mL) | 1.4 (≈ 0.551 µg/mL) | MIC (rhinovirus A25 [34]): 1.8 µM (≈ 0.708 µg/mL)
3 | Cc1cc(CCCCCOc2ccc(C3=NCCO3)cc2C)on1 | 0.6 (≈ 0.197 µg/mL) | 1.4 (≈ 0.46 µg/mL) | 19 | – | 4.4 | 0.6 (≈ 0.197 µg/mL) | 0.1 (≈ 0.0328 µg/mL) | 0.06 (≈ 0.0197 µg/mL) | 0.2 (≈ 0.0657 µg/mL) | 0.09 (≈ 0.0296 µg/mL) | 0.06 (≈ 0.0197 µg/mL) | 0.6 (≈ 0.197 µg/mL) | 0.3 (≈ 0.0985 µg/mL) | 0.2 (≈ 0.0657 µg/mL) | 0.2 (≈ 0.0657 µg/mL) | 0.05 (≈ 0.0164 µg/mL) | 0.3 (≈ 0.0985 µg/mL) | 0.6 (≈ 0.197 µg/mL) | 2 (≈ 0.657 µg/mL) | 4.3 (≈ 1.41 µg/mL) | MIC (rhinovirus A25 [34]): 6.7 µM (≈ 2.2 µg/mL)
4 | Cc1cc(CCCCCOc2ccc(C3=NCCO3)cc2)on1 | 7 (≈ 2.2 µg/mL) | 5.2 (≈ 1.63 µg/mL) | 9.9 | 1.1 (≈ 0.346 µg/mL) | – | 0.2 (≈ 0.0629 µg/mL) | – | 1.2 (≈ 0.377 µg/mL) | 2.4 (≈ 0.755 µg/mL) | 1.1 (≈ 0.346 µg/mL) | 0.4 (≈ 0.126 µg/mL) | 0.7 (≈ 0.22 µg/mL) | – | 1.5 (≈ 0.472 µg/mL) | 0.9 (≈ 0.283 µg/mL) | 0.3 (≈ 0.0943 µg/mL) | 1.5 (≈ 0.472 µg/mL) | 0.06 (≈ 0.0189 µg/mL) | 7 (≈ 2.2 µg/mL) | 15 (≈ 4.72 µg/mL) | MIC (rhinovirus A1B [36]): inactive; MIC (rhinovirus A25 [37]): inactive
5 | COc1cc(C2=NCCO2)ccc1OCCCCCc1cc(C)no1 | 1.9 (≈ 0.654 µg/mL) | 4.5 (≈ 1.55 µg/mL) | 37 | 0.3 (≈ 0.103 µg/mL) | 3.44 | 1.9 (≈ 0.654 µg/mL) | – | 0.2 (≈ 0.0689 µg/mL) | 1 (≈ 0.344 µg/mL) | 0.3 (≈ 0.103 µg/mL) | 0.7 (≈ 0.241 µg/mL) | 1.7 (≈ 0.585 µg/mL) | 1.8 (≈ 0.62 µg/mL) | 0.6 (≈ 0.207 µg/mL) | 0.8 (≈ 0.276 µg/mL) | 0.2 (≈ 0.0689 µg/mL) | 0.4 (≈ 0.138 µg/mL) | 1 (≈ 0.344 µg/mL) | 6.7 (≈ 2.31 µg/mL) | 14 (≈ 4.82 µg/mL) | IA (rhinovirus A25 [37]): inactive
